Reference: ChEMBL document CHEMBL5705899 (Biochem J, 2014)
Active and inactive are the calls of the source. No cut-off for these calls is given here.

Columns and labels:
U2OS = experiment: Inhibition of PI3K in human U2OS cells expressing FLAG-tagged SGK3 assessed as reduction in AKT phosphorylation at T308 residues at 0.01 to 1 uM 1 hr by immunoblot analysis; type: cell-based; conditions: dose 0.01-1 µM
Method in brief: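 Flp-In T-REx U2OS cells were grown in McCoy medium with 10% FBS. Expression of C-terminally FLAG-tagged full-length SGK3 was induced with 0.01 mg/ml doxycycline for 24 h. Cells were treated with inhibitor for 1 h and lysed in phosphatase-inhibitor buffer. Lysates were cleared at 16000 g for 10 min at 4°C, protein was measured by Bradford, and phosphorylation was read by immunoblot with ECL detection.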

[1] = target: Serine/threonine-protein kinase 3 (Homo sapiens) (UniProt Q13188); experiment: Inhibition of recombinant human N-terminal GST-tagged MST2 (2 to 491 residues) expressed in baculovirus infected Sf21 cells assessed as remaining activity at 1 uM using MBP as substrate incubated for 30 mins in presence of [gamma-33P]ATP by filter binding method relative to control
[2] = target: Phosphatidylinositol 4,5-bisphosphate 3-kinase catalytic subunit beta isoform (Homo sapiens, UniProt P42338); experiment: Inhibition of PI3Kbeta (unknown origin) using PtdIns(4,5)P2 as substrate preincubated for 20 mins followed by substrate addition and measured after 80 mins by Kinase-Glo assay
[3] = target: Cytoplasmic tyrosine-protein kinase BMX (Homo sapiens) (UniProt P51813); experiment: Inhibition of human BMX at 1 uM using polyEy as substrate in presence of 33P-ATP by ProQinase assay
[4] = target: MAP kinase-interacting serine/threonine-protein kinase 1 (Homo sapiens) (UniProt Q9BUB5); experiment: Inhibition of human MKNK1 at 1 uM using RB-S6P as substrate in presence of 33P-ATP by ProQinase assay
[5] = target: Serine/threonine-protein kinase BRSK1 (Homo sapiens) (UniProt Q8TDC3); experiment: (§1) Inhibition of recombinant human N-terminal His6-tagged BRSK1 (2 to 778 residues) expressed in baculovirus infected Sf21 cells assessed as remaining activity at 1 uM using KKLNRTLSFAEPG as substrate incubated for 30 mins in presence of [gamma-33P]ATP by filter binding method relative to control
[6] = target: Serine/threonine-protein kinase tousled-like 1 (Homo sapiens) (UniProt Q9UKI8); experiment: Inhibition of human TLK1 at 1 uM using RB-CTF as substrate in presence of 33P-ATP by ProQinase assay
[7] = target: Aurora kinase A (Homo sapiens) (UniProt O14965); experiment: Inhibition of recombinant human N-terminal Hi6-tagged Aurora A (2 to 403 residues) expressed in Escherichia coli assessed as remaining activity at 1 uM using LRRLSLGLRRLSLGLRRLSLGLRRLSLG as substrate incubated for 30 mins in presence of [gamma-33P]ATP by filter binding method relative to control
[8] = target: Calcium/calmodulin-dependent protein kinase type 1D (Homo sapiens) (UniProt Q8IU85); experiment: Inhibition of human CAMK1D at 1 uM using RBER-CHKtide as substrate in presence of 33P-ATP by ProQinase assay
[9] = target: Phosphatidylinositol 4-kinase type 2-alpha (Homo sapiens, UniProt Q9BTU6); experiment: Inhibition of PI4K2alpha (unknown origin) at 1 uM
[10] = target: Dual specificity mitogen-activated protein kinase kinase 2 (Homo sapiens) (UniProt P36507); experiment: Inhibition of human MEK2 at 1 uM using RBER-IRStide as substrate in presence of 33P-ATP by ProQinase assay
[11] = target: Mast/stem cell growth factor receptor Kit (Homo sapiens) (UniProt P10721); experiment: Inhibition of human KIT at 1 uM using polyEY as substrate in presence of 33P-ATP by ProQinase assay
[12] = target: Proto-oncogene tyrosine-protein kinase ROS (Homo sapiens) (UniProt P08922); experiment: Inhibition of human ROS at 1 uM using poly(Ala,Glu,Lys,Tyr) as substrate in presence of 33P-ATP by ProQinase assay
[13] = target: Calcium/calmodulin-dependent protein kinase kinase 1 (Homo sapiens) (UniProt Q8N5S9); experiment: Inhibition of human CAMKK1 at 1 uM using RB-CTF as substrate in presence of 33P-ATP by ProQinase assay
[14] = target: Serine/threonine-protein kinase PLK1 (Homo sapiens) (UniProt P53350); experiment: Inhibition of recombinant human N-terminal His6-tagged PLK1 (1 to 603 residues) expressed in baculovirus infected Sf21 cells assessed as remaining activity at 1 uM using ISDELMDATFADQEAKKK as substrate incubated for 30 mins in presence of [gamma-33P]ATP by filter binding method relative to control
[15] = target: Serine/threonine-protein kinase pim-1 (Homo sapiens) (UniProt P11309); experiment: Inhibition of recombinant human N-terminal His6-tagged PIM1 (2 to 313 residues) expressed in baculovirus infected Sf21 cells assessed as remaining activity at 1 uM using RSRHSSYPAGT as substrate incubated for 30 mins in presence of [gamma-33P]ATP by filter binding method relative to control
[16] = target: Mitogen-activated protein kinase kinase kinase kinase 2 (Homo sapiens) (UniProt Q12851); experiment: Inhibition of recombinant human N-terminal His6-tagged GCK (2 to 812 residues) expressed in baculovirus infected Sf21 cells assessed as remaining activity at 1 uM using MBP as substrate incubated for 30 mins in presence of [gamma-33P]ATP by filter binding method relative to control
[17] = target: Homeodomain-interacting protein kinase 2 (Homo sapiens) (UniProt Q9H2X6); experiment: Inhibition of recombinant human N-terminal GST-tagged HIPK2 (165 to 564 residues) expressed in Escherichia coli assessed as remaining activity at 1 uM using MBP as substrate incubated for 30 mins in presence of [gamma-33P]ATP by filter binding method relative to control
[18] = target: Tyrosine-protein kinase Fer (Homo sapiens) (UniProt P16591); experiment: Inhibition of human FER at 1 uM using polyEY as substrate in presence of 33P-ATP by ProQinase assay
[19] = target: Protein-tyrosine kinase 6 (Homo sapiens) (UniProt Q13882); experiment: Inhibition of recombinant human N-terminal His6-tagged BRK (1 to 451 residues) expressed in baculovirus infected Sf21 cells assessed as remaining activity at 1 uM using Poly (Glu,Tyr) as substrate incubated for 30 mins in presence of [gamma-33P]ATP by filter binding method relative to control
[20] = system: RAC-beta serine/threonine-protein kinase (Homo sapiens), P31751 [S474D]; experiment: as §1, with “PKBbeta S474D mutant (120” for “BRSK1 (2”, “481” for “778”, “crosstide peptide” for “KKLNRTLSFAEPG”
[21] = target: Protein kinase C epsilon type (Homo sapiens) (UniProt Q02156); experiment: Inhibition of human PKCepsilon at 1 uM using 3xChocktide-PKC as substrate in presence of 33P-ATP by ProQinase assay

CC(C)(O)CNc1ncc(-c2ccnc(Nc3ccnc(Cl)c3)n2)c(CC2CC2)n1
inhibition (U2OS): inactive | Activity [1]: 120% | IC50 [2]: 21.4 µM | inhibition [3]: inactive | inhibition [4]: inactive | Activity [5]: 109% | inhibition [6]: inactive | Activity [7]: 110% | inhibition [8]: inactive | inhibition [9]: inactive | inhibition [10]: inactive | inhibition [11]: inactive | inhibition [12]: inactive | inhibition [13]: inactive | Activity [14]: 114% | Activity [15]: 108% | Activity [16]: 104% | Activity [17]: 96% | inhibition [18]: inactive | Activity [19]: 103% | Activity [20]: 123% | inhibition [21]: inactive
